S1P3 ag: activates the human S1P3 receptor; Q99500; 60,000 tested, 0.1% active; AID 373; activation, % at 4.5 µM; S1P3 NFAT-BLA reporter cells, agonism, FRET ratio; relative to 1 µM S1P, basal subtracted;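 active = activation above the screen-wide mean plus 3 SD, cut at about 4.5% in these data, passing the limit was not always enough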
Target sequence (Q99500 whole entry, looked up): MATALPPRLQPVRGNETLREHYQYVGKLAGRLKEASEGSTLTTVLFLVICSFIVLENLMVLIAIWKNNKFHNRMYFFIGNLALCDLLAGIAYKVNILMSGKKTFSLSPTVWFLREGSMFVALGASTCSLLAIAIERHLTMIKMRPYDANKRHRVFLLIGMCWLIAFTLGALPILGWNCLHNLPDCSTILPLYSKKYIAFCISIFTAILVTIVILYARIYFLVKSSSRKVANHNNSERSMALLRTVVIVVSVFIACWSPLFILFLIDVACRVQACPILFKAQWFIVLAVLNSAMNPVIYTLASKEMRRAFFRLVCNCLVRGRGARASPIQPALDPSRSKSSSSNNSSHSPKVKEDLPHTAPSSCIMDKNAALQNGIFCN
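Material: Human S1P3 NFAT-BLA reporter CHO cells | Incubation: Overnight plating, 4 h compound 37 °C, 2 h substrate RT | Signal: FRET β-lactamase substrate fluorescence, excitation 405 nm, 460/535 nm emission ratio, background-subtracted | Compound: 4.5 µM final, single dose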
5HT1a ag: activates the human 5-HT1a serotonin receptor | activation, % at 10 µM | AID 567 | 65,000 tested, 0.56% active | CHO 5-HT1a Ga15 NFAT-bla reporter, FRET ratio; 0% basal, 100% maximal reference agonist;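 active = activation above the screen-wide mean activation plus 3 SD, cut at about 19% in these data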;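 also: 0% = DMSO wells and 100% = 5-CT at EC100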
S1P1 ag-PAM: activates or potentiates agonism at human S1P1 receptor; P21453; S1P1 CRE-bla cells, forskolin, beta-lactamase FRET, potentiator mode; S1P1 agonist co-added at EC20, 2 nM; 100% = saturating reference agonist, 0% = basal; activation, % at 9.5 µM; 56,000 tested, 0.57% active; AID 449;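 active = activation above a cutoff set at the mean activation of all tested compounds plus 3 SD, cut at about 54% in these data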;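 also: forskolin at 4 µM as EC80 and the EC20 agonist is SEW2871; 100% = SEW2871 at its EC100 plus forskolin at EC80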
HTR1E agonist: 5-HT1E (human) receptor agonism; P28566; CHO 5-HT1E Ga15 NFAT-bla reporter, FRET; 0% DMSO wells, 100% control agonist wells; activation, % at 6 µM; 65,000 tested, 0.69% active;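 active = activation above a set limit, the screen-wide mean activation plus 3 SD, cut at about 8.5% in these data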;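 also: 100% = positive control agonist at 1 µM giving full maximal response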
5HT1a antag: antagonists of human 5-HT1a serotonin receptor. P08908. CHO 5-HT1a Ga15 NFAT-bla reporter, antagonist mode. inhibition, % at 10 µM. 62,000 tested, 0.68% active;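 active = inhibition above the mean of all tested compounds plus 3 SD, cut at about 43% in these data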;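 also: receptor stimulated by 5-CT agonist at 100 nM near EC80; beta-lactamase reporter measured by ratiometric fluorescence of a cleavable substrate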
HTR1E antagonist: 5-HT1E (human) receptor antagonism. P28566. inhibition, % at 6 µM. AID 571. 65,000 tested, 0.99% active. CHO 5-HT1E Ga15 NFAT-bla reporter, FRET, antagonist;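 active = inhibition above a set limit, the mean inhibition across every tested compound plus 3 SD, cut at about 29% in these data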;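 also: signal is the 460 over 535 nm emission ratio of beta-lactamase substrate; 0% = agonist plus DMSO wells and 100% = wells without agonist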
* hit, by the source's call. Shown are actives, neighbours in structure and some others; about 3% of the full set was active somewhere.

For CC1=C(C(=O)OCc2ccc3c(c2)OCO3)C(c2ccc(Cl)cc2)NC(=O)N1 (stereo unspecified) the results were S1P3 ag -2, 5HT1a ag 0, S1P1 ag-PAM 113*, HTR1E agonist 0, 5HT1a antag 50* and HTR1E antagonist 43*.
Screening Cc1sc2nc(C3CC3)nc(N3CCN(S(=O)(=O)c4ccc(F)cc4)CC3)c2c1C returned S1P3 ag -1, 5HT1a ag 3, S1P1 ag-PAM 4, HTR1E agonist 5, 5HT1a antag -44 and HTR1E antagonist -19.
`O=C(CNC(=O)c1ccc(Cl)cc1)NCCCn1ccnc1` gave S1P3 ag -1, 5HT1a ag -3, S1P1 ag-PAM -10, HTR1E agonist -1, 5HT1a antag -11 and HTR1E antagonist 20.
For CSc1nc2ccccc2n1CC(=O)Nc1ccccc1 the results were S1P3 ag -1, 5HT1a ag -1, S1P1 ag-PAM -7, HTR1E agonist -1, 5HT1a antag 15 and HTR1E antagonist 2.
`CCCCCOC(=O)Cn1c(SCC(=O)Nc2ccccc2)nc2c1c(=O)[nH]c(=O)n2C` gave S1P3 ag 1, 5HT1a ag -1, S1P1 ag-PAM -1, HTR1E agonist 9.7*, 5HT1a antag -7 and HTR1E antagonist 2.
Screening O=C(c1cc(-c2ccccc2)on1)N1CCN(C(=O)c2ccco2)CC1 returned S1P3 ag 0, 5HT1a ag -4, S1P1 ag-PAM -26, HTR1E agonist 0, 5HT1a antag 7 and HTR1E antagonist -3.
Screening N#CCCn1c(Cl)nc2ccccc21 returned S1P3 ag 0, 5HT1a ag -1, S1P1 ag-PAM -14, HTR1E agonist 0, 5HT1a antag -4 and HTR1E antagonist -13.
`O=C(O)C1CCCN1S(=O)(=O)c1ccc(Cl)c(Cl)c1` (stereo unspecified) gave S1P3 ag -1, 5HT1a ag -1, HTR1E agonist 44*, 5HT1a antag 10 and HTR1E antagonist -1.
Screening CCOC(=O)N1CCN(c2nnnn2-c2ccccc2)CC1 returned S1P3 ag 0, 5HT1a ag -1, HTR1E agonist 1, 5HT1a antag 11 and HTR1E antagonist -2.
Screening CCOC(=O)C(O)(NC(=O)c1cccnc1)C(F)(F)F (stereo unspecified) returned S1P3 ag -1, 5HT1a ag -2, S1P1 ag-PAM 8, HTR1E agonist 10*, 5HT1a antag -2 and HTR1E antagonist 0.
For CC(C)(C)n1nnnc1C(c1cccs1)N1CCCc2ccccc21 (stereo unspecified) the results were S1P3 ag 0, 5HT1a ag -1, S1P1 ag-PAM 6, HTR1E agonist 0, 5HT1a antag 23 and HTR1E antagonist 1.
For Cc1cccc(S(=O)(=O)C(C#N)c2nc3ccccc3nc2N2CCOCC2)c1 (stereo unspecified) the results were S1P3 ag 0, 5HT1a ag -3, S1P1 ag-PAM 16, HTR1E agonist 0, 5HT1a antag 6 and HTR1E antagonist 12.
`Cc1ccc(CCNC(=O)c2coc3nc4ccccc4nc23)cc1` gave S1P3 ag 1, 5HT1a ag 3, S1P1 ag-PAM -48, HTR1E agonist 13*, 5HT1a antag -17 and HTR1E antagonist -3.
O=C(CSc1nnc(Cc2cccs2)n1Cc1ccco1)Nc1cccc(Cl)c1 was read as S1P3 ag 0, 5HT1a ag 2, S1P1 ag-PAM 12, HTR1E agonist -1, 5HT1a antag 41 and HTR1E antagonist 3.
For CCOC(=O)c1oc2ccccc2c1NC(=O)c1ccccc1OC the results were S1P3 ag 1, 5HT1a ag -1, S1P1 ag-PAM -39, HTR1E agonist 0, 5HT1a antag 49* and HTR1E antagonist 47*.
CC(=O)C(C(C)=O)C(NC(=O)c1cccnc1)(C(F)(F)F)C(F)(F)F was read as S1P3 ag 0, 5HT1a ag -5, S1P1 ag-PAM -2, HTR1E agonist 0, 5HT1a antag -1 and HTR1E antagonist 3.
Screening O=C(NCCN1CCN(Cc2ccccc2)CC1)C1c2ccccc2C(=O)N2CCc3ccccc3C12 (stereo unspecified) returned S1P3 ag -1, 5HT1a ag -1, S1P1 ag-PAM 13, HTR1E agonist 2, 5HT1a antag 59* and HTR1E antagonist 10.
`O=C(O)C1CCC(=O)N1Cc1ccccc1Cl` (stereo unspecified) gave S1P3 ag 1, 5HT1a ag -3, S1P1 ag-PAM 4, HTR1E agonist -1, 5HT1a antag -12 and HTR1E antagonist -1.
Screening Cc1cc(C)c(S(=O)(=O)NCc2cn3c(C)csc3n2)cc1C returned S1P3 ag 10, 5HT1a ag -5, S1P1 ag-PAM -29, HTR1E agonist 1, 5HT1a antag 2 and HTR1E antagonist 4.
Screening COc1cc(Cn2c(N)c(C#N)c3nc4ccccc4nc32)cc(OC)c1 returned S1P3 ag 5, 5HT1a ag 21*, S1P1 ag-PAM -59, HTR1E agonist 6, 5HT1a antag 25 and HTR1E antagonist 14.
Screening O=C(CCS(=O)(=O)Cc1ccccc1)NCC1CCCO1 (stereo unspecified) returned S1P3 ag -1, 5HT1a ag 0, HTR1E agonist 0, 5HT1a antag 4 and HTR1E antagonist 6.
For COc1ccc(N2CC(C)Cn3c2nc2c3c(=O)n(CCc3ccccc3)c(=O)n2C)cc1 (stereo unspecified) the results were S1P3 ag -1, 5HT1a ag 2, S1P1 ag-PAM -4, HTR1E agonist 12*, 5HT1a antag -4 and HTR1E antagonist 13.
CCOc1cc(C(=O)CSc2nnc(CNc3ccc(Cl)cc3)o2)ccc1NC(=O)CC was read as S1P3 ag -1, 5HT1a ag -2, S1P1 ag-PAM 12, HTR1E agonist 4, 5HT1a antag 32 and HTR1E antagonist 58*.
Cn1c(Cl)nc2c1c(=O)n(Cc1cccc(Br)c1)c(=O)n2C was read as S1P3 ag -4, 5HT1a ag 36*, S1P1 ag-PAM 20, HTR1E agonist -1 and HTR1E antagonist 4.
Screening Cc1cccc(OCC(O)Cn2c(=N)n(CCN3CCCCC3)c3ccccc32)c1 (stereo unspecified) returned S1P3 ag -2, 5HT1a ag 7, S1P1 ag-PAM -7, HTR1E agonist 0, 5HT1a antag 68* and HTR1E antagonist 6.
Screening CN(C)CCCN1c2ccccc2Sc2ccc(Cl)cc21 returned S1P3 ag -2, 5HT1a ag 1, S1P1 ag-PAM -6, HTR1E agonist 8.7* and HTR1E antagonist -7.
Screening CCCc1cc(=O)[nH]c(Nc2ccc(N3CCCCC3)cc2)n1 returned S1P3 ag -2, 5HT1a ag 0, S1P1 ag-PAM 10, HTR1E agonist 0, 5HT1a antag 14 and HTR1E antagonist 0.

Screening results (PubChem BioAssay)
